pIC50, pKi: −log10 of the molar value. Values belong to the compound of their own block, whether it stands above or below them. Residues, ends and D or L forms follow the SMILES beside them.
Legend:
[1] = biological target: T1, Proteasome Macropain subunit MB1 (Homo sapiens, UniProt P28074); test: Negative allosteric modulation of SDS-activated human erythrocytes 20S proteasome chymotrypsin like activity using Suc-LLVY-AMC as substrate measured every 2 mins up to 60 mins by fluorescence assay; settings: for pIC50: read-out: IC50
T1 sequence (P28074 whole entry): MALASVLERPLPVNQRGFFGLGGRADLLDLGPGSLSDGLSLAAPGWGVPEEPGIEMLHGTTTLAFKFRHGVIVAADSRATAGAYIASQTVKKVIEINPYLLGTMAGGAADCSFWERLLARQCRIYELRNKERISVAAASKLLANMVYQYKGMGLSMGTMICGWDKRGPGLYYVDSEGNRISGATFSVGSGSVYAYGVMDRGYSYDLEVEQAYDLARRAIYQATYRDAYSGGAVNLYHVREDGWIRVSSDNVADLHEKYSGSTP
How it was run: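 1.4 nM CP (0.001 mg/mL) in 50 mM Tris-HCl pH 8.0, activated with 0.005% SDS where stated, otherwise latent. Suc-LLVY-AMC at 100 μM final. AMC fluorescence read every 2 min up to 60 min at 37 °C. Activity relative to DMSO-treated enzyme, from at least three independent replicates. Peptide stocks 10 mM in DMSO.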

[2] = biological target: T1, Proteasome Macropain subunit MB1; test: Non-competitive mixed-type inhibition of SDS-activated human erythrocytes 20S proteasome chymotrypsin like activity using Suc-LLVY-AMC as substrate measured every 2 mins up to 60 mins by fluorescence assay
How it was run: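 SDS-activated CP at 1.4 nM. Suc-LLVY-AMC varied from 20 to 200 μM at inhibitor levels of 0.05, 0.1 and 0.2 μM. Fluorescence read kinetically at 37 °C. […] Three independent replicates.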

[3] = biological target: T1, Proteasome Macropain subunit MB1; test: Negative allosteric modulation of 10 uM Rpt5-activated human erythrocytes 20S proteasome chymotrypsin like activity using Suc-LLVY-AMC as substrate measured every 1 min up to 60 mins by fluorescence assay
How it was run: (§1)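 Suc-LLVY-AMC at 100 μM final. AMC fluorescence read every 1 min for 60 min at 37 °C. Activity relative to DMSO vehicle, at least three independent replicates.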

[4] = biological target: T1, Proteasome Macropain subunit MB1; test: Negative allosteric modulation of 1 uM Rpt5-activated human erythrocytes 20S proteasome chymotrypsin like activity using Suc-LLVY-AMC as substrate measured every 1 min up to 60 mins by fluorescence assay; how it was run: as §1
Fibroblast = test: Cytotoxicity against human primary fibroblasts assessed as effect on cell viability up to 20 uM after 24 hrs by WST1 assay; format: cell-based
How it was run: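 Primary human fibroblasts GM04390 in DMEM with 10% heat-inactivated FBS and antibiotics, at 3% O2, 5% CO2, 37 °C; seeded at 100 000 cells/mL, switched to Optimem at 24 h, exposed at 48 h to 0.1–20 μM peptide or DMSO for 24 h. Viability read by WST-1 (10% reagent, 4 h), absorbance 450 nm.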

- IC50 [1]: Not Active
Structure (SMILES): CC(C)C[C@H](NC(=O)[C@@H]1CCCN1C(=O)[C@@H]1CCCN1C(=O)[C@@H]1CCCN1C(=O)[C@@H]1CCCN1C(=O)[C@H](CCCNC(=N)N)NC(=O)[C@H](CCCNC(=N)N)NC(=O)[C@@H](N)CCCNC(=N)N)C(=O)N[C@@H](Cc1ccc(O)cc1)C(=O)N[C@@H](C)C(=O)O (H-RRRPPPPLYA-OH)

Structure (SMILES): CC(C)C[C@H](NC(=O)[C@H](Cc1ccc(O)cc1)NC(=O)[C@H](CCCNC(=N)N)NC(=O)[C@H](CCCNC(=N)N)NC(=O)[C@@H](N)CCCNC(=N)N)C(=O)N1CCC[C@H]1C(=O)N[C@@H](CCCNC(=N)N)C(=O)N[C@@H](Cc1c[nH]c2ccccc12)C(=O)NCC(N)=O (H-RRRYLPRWG-NH2)
- pKi [2]: 8.00
- pIC50 [1]: 7.09

Structure (SMILES): CC(C)C[C@H](NC(=O)[C@H](Cc1ccc(O)cc1)NC(=O)[C@@H]1CCCN1C(=O)[C@@H]1CCCN1C(=O)[C@H](CCCNC(=N)N)NC(=O)[C@@H]1CCCN1C(=O)[C@H](CCCNC(=N)N)NC(=O)[C@H](CCCNC(=N)N)NC(=O)[C@@H](N)CCCNC(=N)N)C(=O)N1CCC[C@H]1C(=O)N[C@@H](CCCNC(=N)N)C(=O)N[C@@H](Cc1c[nH]c2ccccc12)C(=O)NCC(N)=O (H-RRRPRPPYLPRWG-NH2)
- pIC50 [1]: 6.95

Structure (SMILES): CC(C)C[C@H](NC(=O)[C@H](Cc1ccc(O)cc1)NC(=O)[C@H](CCCNC(=N)N)NC(=O)[C@H](CCCNC(=N)N)NC(=O)[C@@H](N)CCCNC(=N)N)C(=O)N1CCC[C@H]1C(=O)N[C@@H](CCCNC(=N)N)C(=O)N[C@@H](Cc1c[nH]c2ccccc12)C(=O)NCC(=O)O (H-RRRYLPRWG-OH)
- pIC50 [1]: 6.95

Structure (SMILES): CC(C)C[C@H](NC(=O)[C@H](Cc1ccc(O)cc1)NC(=O)[C@@H]1CCCN1C(=O)[C@@H]1CCCN1C(=O)[C@H](CCCNC(=N)N)NC(=O)[C@@H]1CCCN1C(=O)[C@H](CCCNC(=N)N)NC(=O)[C@H](CCCNC(=N)N)NC(=O)[C@@H](N)CCCNC(=N)N)C(=O)N1CCC[C@H]1C(=O)N[C@@H](CCCNC(=N)N)C(=O)N[C@@H](Cc1c[nH]c2ccccc12)C(=O)NCC(=O)O (H-RRRPRPPYLPRWG-OH)
- pIC50 [3]: 6.30
- pKi [2]: 8.32
- pIC50 [1]: 7.30
- pIC50 [4]: 6.25

Structure (SMILES): CC(C)C[C@H](NC(=O)[C@H](Cc1ccc(O)cc1)NC(=O)[C@@H]1CCCN1C(=O)[C@@H]1CCCN1C(=O)[C@H](CCCNC(=N)N)NC(=O)[C@@H]1CCCN1C(=O)[C@H](CCCNC(=N)N)NC(=O)[C@H](CCCNC(=N)N)NC(=O)[C@@H](N)CCCNC(=N)N)C(=O)N1CCC[C@H]1C(=O)N[C@@H](CCCNC(=N)N)C(=O)N[C@@H](Cc1ccccc1)C(=O)NCC(=O)O (H-RRRPRPPYLPRFG-OH)
- pIC50 [1]: 7.00

- IC50 [1]: Not Active
Structure (SMILES): C[C@H](NC(=O)[C@H](Cc1ccc(O)cc1)NC(=O)[C@H](Cc1ccc(O)cc1)NC(=O)[C@@H]1CCCN1C(=O)[C@@H]1CCCN1C(=O)[C@@H]1CCCN1C(=O)[C@@H]1CCCN1C(=O)[C@H](CCCNC(=N)N)NC(=O)[C@H](CCCNC(=N)N)NC(=O)[C@@H](N)CCCNC(=N)N)C(=O)O (H-RRRPPPPYYA-OH)
- Activity (Fibroblast): Non-Toxic

From ChEMBL document CHEMBL4371016, “Proline- and Arginine-Rich Peptides as Flexible Allosteric Modulators of Human Proteasome Activity” (J Med Chem, 2019)
